# In paper PMC9380907 (Analytica Chimica Acta, 2022):
# Experiments:
# Format in all cases: binding
# Cu = conditions: SWV, n = 3
# Procedure, shortened: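 Au slides were cleaned by sonication in 20 wt% ethanolamine at about 50 °C, then dipped briefly in piranha. Probe 1 (2.5 μM) with 5 mM TCEP in 10 mM PBS pH 7.4 was assembled at 4 °C for 16 h, then backfilled with 1 mM 9-mercaptononanol for 3 h at RT. Cu was loaded with 10 μM CuCl2 for 30 min at RT. Cathepsin B was in 25 mM MES pH 5.0 and incubated at 37 °C. SWV was run in N2-purged 10 mM PBS pH 7.4 (SCE, Pt counter), with at least three independent repeats.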
# [1] = ITC of probe 2 with the label; conditions: 25 °C, 10 mM PBS pH 7.4, 0.5 mM probe 2 into 0.05 mM label
# Procedure, shortened: (§1)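 MicroCal ITC200 titrations at 25 °C: 38 consecutive injections at intervals of at least 120 s. All solutions were degassed beforehand. Heats of dilution, measured by titrating beyond saturation, were subtracted from each data set.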
# TGF = experiment: ITC of probe 2 with TGF; conditions: 25 °C
# Procedure, shortened: as §1
# ITC with heparin = conditions: 25 °C, 10 mM PBS pH 7.4
# Procedure, shortened: as §1
substance,measurement,setting,value
11-Mercaptoundecanoic acid (MUA)K-DAHKI-(ARKKAAKA)3VLVLVLVL [probe 1],Binding with Cu II ion,"Cu; surface immobilized probe 1, after cleavage by target enzyme (33 nM)",completely abolish the binding
same,Binding with Cu II ion,"Cu; surface immobilized probe 1, before enzyme cleavage",relatively strong binding
(MUA)K–FSHF-(ARKKAAKA)3VLVLVLVL [probe 2],Binding to label,[1],bind strongly
same,Binding to target TGF,"TGF; 10 mM PBS pH 7.4, 0.5 mM probe 2 into 0.05 mM TGF",bind strongly
same,Binding with target TGF relative to label,"TGF; 10 mM PBS pH 7.4, comparison with label",stronger
"TGF beta 1: transforming growth factor-beta 1, from R&D system",Interaction with heparin,ITC with heparin,weak interactions with heparin
